Experimental data collected from several papers.
Lines come from different studies, so protocols differ.
SRC: Proto-oncogene tyrosine-protein kinase Src (SRC, Homo sapiens, UniProt P12931)
ENAH: Protein enabled homolog (ENAH, UniProt Q8N8S7)
DPP4: Dipeptidyl peptidase 4 (DPP4, Homo sapiens, UniProt P27487)

| SMILES | target | assay | conditions | endpoint | result |
| --- | --- | --- | --- | --- | --- |
| Cn1cc(-c2cccc(N3CCc4c(sc5c4CC(C)(C)C5)C3=O)c2CO)cc(Nc2ccncn2)c1=O | SRC | enzyme activity, inhibitor, FRET |  | Ki | > 3330 nM |
| CC(=O)N[C@@H](Cc1ccccc1Cl)C(=O)N1CCC[C@H]1C(=O)N1CCC[C@H]1C(=O)N1CCC[C@H]1C(=O)N1CCC[C@H]1C(=O)N[C@H](C(=O)N[C@@H](CCC(=O)O)C(=O)N[C@@H](CC(=O)O)C(=O)N[C@@H](CCC(=O)O)C(=O)N[C@@H](CC(C)C)C(N)=O)[C@@H](C)O | ENAH | binding, fluorescence |  | Kd | 1250 nM |
| Cn1cc(-c2cc(F)cc(N3CCn4c(cc5c4CCCC5)C3=O)c2CO)cc(Nc2ccc(N3CCN(C4COC4)CC3)cn2)c1=O | SRC | enzyme activity, inhibitor, FRET |  | Ki | 254 nM |
| c1ccc(Nc2cccc3ccccc23)cc1 | lush (Drosophila melanogaster, UniProt O02372) | binding |  | Kd | 650 nM |
| CC(=O)N[C@@H](Cc1ccccc1Cl)C(=O)N1CCC[C@H]1C(=O)N1CCC[C@H]1C(=O)N1CCC[C@H]1C(=O)N1CCC[C@H]1C(=O)O | ENAH | binding, fluorescence |  | Kd | 9900 nM |
| O=C1C=CC(=O)N1CCCCCCCCCCCCCCCCCCN1CCCCC1 | Acetylcholinesterase (ACHE, Homo sapiens, UniProt P22303) | enzyme activity, inhibitor |  | Ki | 20400 nM |
| NC(=S)c1cn(C2OC(CO)C(O)C2O)c2ncnc(N)c12 (stereo not drawn) | Activin receptor type-1 (ACVR1, Homo sapiens, UniProt Q04771) | thermal stability, DSF |  | Kd | < 1000 nM |
| CC(C)[C@H](N)C(=O)N1CCC[C@H]1C(=O)N[C@H](C(=O)N1CCC[C@H]1C(=O)N[C@@H](CCCNC(=N)N)C(=O)O)C(C)C | DPP4 | enzyme activity, inhibitor, absorbance | pH 8 | IC50 | 118 µM |
| CC[C@H]1NC(=O)[C@@H]2CSC(=N2)[C@H](Cc2ccccc2)N(C)C(=O)[C@@H]2CCCN2C(=O)[C@H](C(C)C)N(C)C(=O)[C@H](Cc2ccccc2)OC(=O)[C@H](C)[C@@H](C)NC(=O)[C@@H]([C@@H](C)O)NC(=O)[C@@H](CC(C)C)N(C)C(=O)[C@@H]2CSC1=N2 | DPP4 | enzyme activity, inhibitor |  | IC50 | 245 µM |
| CC(C)[C@H](N)C(=O)N1CCC[C@H]1C(=O)N[C@H](C(=O)N1CCC[C@H]1C(=O)N[C@@H](CCC(=O)O)C(=O)O)C(C)C | DPP4 | enzyme activity, inhibitor, absorbance | pH 8 | IC50 | 83.4 µM |
| CC(=O)N[C@@H](CO)C(=O)N[C@@H](Cc1ccccc1)C(=O)N[C@@H](CCC(=O)O)C(=O)N[C@@H](Cc1ccccc1Cl)C(=O)N1CCC[C@H]1C(=O)N1CCC[C@H]1C(=O)N1CCC[C@H]1C(=O)N1CCC[C@H]1C(=O)N[C@H](C(=O)N[C@@H](CCC(=O)O)C(=O)N[C@@H](CC(=O)O)C(=O)N[C@@H](CCC(=O)O)C(=O)N[C@@H](CC(C)C)C(N)=O)[C@@H](C)O | ENAH | binding, fluorescence |  | Kd | 790 nM |
| CC(C)[C@H](N)C(=O)N1CCC[C@H]1C(=O)N[C@H](C(=O)N1CCC[C@H]1C(=O)N[C@@H](CC(N)=O)C(=O)O)C(C)C | DPP4 | enzyme activity, inhibitor, absorbance | pH 8 | IC50 | 88.7 µM |
| CC(=O)N[C@@H](Cc1ccccc1Cl)C(=O)N1CCC[C@H]1C(=O)N1CCC[C@H]1C(=O)N1CCC[C@H]1C(=O)N1CCC[C@H]1C(=O)N[C@H](C(=O)N[C@@H](CCC(=O)O)C(=O)N[C@@H](CC(=O)O)C(=O)N[C@@H](CC(=O)O)C(=O)N[C@@H](CC(C)C)C(N)=O)[C@@H](C)O | ENAH | binding, fluorescence |  | Kd | 3800 nM |
| CC(C)[C@H](N)C(=O)N1CCC[C@H]1C(=O)N[C@H](C(=O)N1CCC[C@H]1C(=O)N[C@@H](Cc1c[nH]c2ccccc12)C(=O)O)C(C)C | DPP4 | enzyme activity, inhibitor, absorbance | pH 8 | IC50 | 92.1 µM |
| CC(=O)P(=O)(O)OCCc1cn([C@H](Cc2ccccc2)C(=O)O)nn1 | 1-deoxy-D-xylulose-5-phosphate synthase (dxs, Escherichia coli, UniProt P77488) | enzyme activity, inhibitor | with preincubation | Ki | 90 nM |
